# In ChEMBL document CHEMBL4371014, “Novel Allosteric Ligands of γ-Aminobutyric Acid Transporter 1 (GAT1) by MS Based Screening of Pseudostatic Hydrazone Libraries” (J Med Chem, 2018):
# Activity calls are given as the source filed them. The rule behind the calls is not given here.
# Target: Sodium- and chloride-dependent GABA transporter 1 (Mus musculus) (UniProt P31648)
# Test: Inhibition of NO711 binding to mouse GAT1 expressed in HEK293 cell membranes assessed as residual binding at 1 uM preincubated for 4 hrs followed by NO711 addition and measured after 40 mins by LC-ESI-MS/MS analysis relative to control
# In short: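 Single hydrazones formed in situ in the presence of mouse GAT1 from one aldehyde (1.0 µM) and hydrazine (200 µM). Formation ran 4 h, then NO711 MS marker was added for 40 min. Specifically bound NO711 was freed from the target and quantified by LC-ESI-MS/MS. Results are % remaining specific binding, means±SD of four replicates.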
row,Compound,Activity [%]
1,O=C(O)[C@H]1CNC[C@@H](CCN/N=C/c2ccc(-c3ccc(Cl)cc3Cl)o2)C1 (racemic),41
2,O=C(O)[C@H]1CNC[C@@H](CN/N=C/c2ccc(-c3ccccc3OC(F)(F)F)o2)C1 (racemic),66
3,O=Cc1ccccc1-c1cccc(F)c1F,107
4,O=Cc1sccc1-c1ccc(Cl)cc1Cl,116
5,O=Cc1cccc(-c2ccccc2)c1,111
6,O=Cc1ccc(-c2cccc(C(F)(F)F)c2)o1,70
7,O=C(O)[C@H]1CNC[C@@H](CCN/N=C/c2ccc(-c3ccc(F)c(C(F)(F)F)c3)o2)C1 (racemic),72
8,Cc1ccsc1-c1sc(/C=N/NC[C@@H]2CNC[C@H](C(=O)O)C2)cc1C (racemic),74
9,Cn1cnnc1Sc1ccc(/C=N/NC[C@@H]2CNC[C@H](C(=O)O)C2)o1 (racemic),84
10,O=C(O)[C@H]1CNC[C@@H](CCN/N=C/c2ccc(-c3ccccc3Cl)o2)C1 (racemic),52
11,O=Cc1cccs1,118
12,O=C(O)[C@H]1CNC[C@@H](CN/N=C/c2cc(Br)co2)C1 (racemic),53
13,COc1cc(/C=N/NCC[C@@H]2CNC[C@H](C(=O)O)C2)cc(OC)c1O (racemic),62
14,O=C(O)[C@H]1CNC[C@@H](CCN/N=C/c2cnc(-c3ccccn3)nc2)C1 (racemic),83
15,O=Cc1ccccc1-c1ccsc1,106
16,O=C(O)[C@H]1CNC[C@@H](CN/N=C/c2cnc(-c3ccc4ccccc4c3)nc2)C1 (racemic),27
17,COc1ccc(F)cc1-c1ccccc1C=O,108
18,O=C(O)[C@H]1CNC[C@@H](CN/N=C/c2ccccc2-c2cc(F)ccc2F)C1 (racemic),73
19,O=C(O)[C@H]1CNC[C@@H](CN/N=C/c2cnc(-c3cccc4ccccc34)nc2)C1 (racemic),61
20,O=Cc1ccc(-c2ccccc2)o1,82
21,O=C(O)[C@H]1CNC[C@@H](CN/N=C/c2ccc(-c3ccccc3)o2)C1 (racemic),68
22,COc1ccc(F)cc1-c1ccccc1/C=N/NC[C@@H]1CNC[C@H](C(=O)O)C1 (racemic),72
23,O=C(O)[C@H]1CNC[C@@H](CN/N=C/c2ccccc2-c2cccnc2)C1 (racemic),93
24,Cc1ccccc1-c1ccsc1C=O,93
25,Cn1c(C=O)ccc1-c1ccc(Cl)cc1,101

row,Compound,Activity [%]
1,O=Cc1ccc(-c2ccc(Cl)cc2Cl)o1,97
2,O=Cc1sccc1-c1ccc(C(F)(F)F)cc1C(F)(F)F,129
3,O=C(O)[C@H]1CNC[C@@H](CN/N=C/c2ccccc2-c2ccc(F)cc2F)C1 (racemic),66
4,COc1ccccc1C=O,108
5,O=C(O)[C@H]1CNC[C@@H](CCN/N=C/c2ccc(-c3cc(C(F)(F)F)cc(C(F)(F)F)c3)o2)C1 (racemic),76
6,COc1cccc(F)c1-c1ccccc1C=O,112
7,O=C(O)[C@H]1CNC[C@@H](CCN/N=C/c2ccc(-c3cccc(Cl)c3)o2)C1 (racemic),69
8,O=Cc1ccc(-c2cccc(Cl)c2)o1,103
9,O=Cc1ccc(-c2ccccc2Br)o1,129
10,O=Cc1ccc([N+](=O)[O-])cc1,113
11,O=C(O)[C@H]1CNC[C@@H](CN/N=C/c2sccc2-n2cccc2)C1 (racemic),86
12,O=Cc1ccc(I)o1,115
13,COc1ccccc1/C=N/NC[C@@H]1CNC[C@H](C(=O)O)C1 (racemic),85
14,O=Cc1ccccc1-c1cccs1,107
15,O=C(O)[C@H]1CNC[C@@H](CN/N=C/c2ccc(C#Cc3ccccc3)s2)C1 (racemic),51
16,O=Cc1cnc(NCc2ccccc2)nc1,118
17,O=C(O)[C@H]1CNC[C@H](CCN/N=C/c2cccn2-c2ccc(C(F)(F)F)cc2)C1 (racemic),> 50
18,O=Cc1ccc(-c2ccc(Cl)cc2F)o1,97
19,O=Cc1sccc1-c1ccccc1,113
20,O=C(O)[C@H]1CNC[C@@H](CN/N=C/c2cnc(-c3ccccc3F)nc2)C1 (racemic),68
21,O=Cc1sccc1-c1ccc(F)cc1F,118
22,O=C(O)[C@H]1CNC[C@@H](CN/N=C/c2ccc(-c3ccc(Cl)cc3)o2)C1 (racemic),56
23,O=C(O)[C@H]1CNC[C@H](CN/N=C/c2csc3ccccc23)C1 (racemic),> 50
24,O=Cc1sccc1-n1cccc1,82
25,O=C(O)[C@H]1CNC[C@@H](CN/N=C/c2cccn2-c2ccc(C(F)(F)F)cc2)C1 (racemic),75

row,Compound,Activity [%]
1,O=Cc1ccnc2ccccc12,100
2,O=C(O)[C@H]1CNC[C@@H](CN/N=C/c2cnc(N3CCCCC3)nc2)C1 (racemic),69
3,COc1cc(F)ccc1-c1ccccc1C=O,101
4,O=C(O)[C@H]1CNC[C@@H](CCN/N=C/c2ccccc2-c2ccsc2)C1 (racemic),80
5,O=Cc1ccc(-c2cc(C(F)(F)F)cc(C(F)(F)F)c2)o1,103
6,O=C(O)[C@H]1CNC[C@@H](CCN/N=C/c2ccccc2-n2cccc2)C1 (racemic),82
7,O=C(O)[C@H]1CNC[C@@H](CCN/N=C/c2ccc(-c3ccc(Br)cc3)o2)C1 (racemic),65
8,O=C(O)[C@H]1CNC[C@@H](CN/N=C/c2cccc(Oc3ccccc3)c2)C1 (racemic),46
9,O=C(O)[C@H]1CNC[C@@H](CCN/N=C/c2ccc(-c3ccccc3OC(F)(F)F)o2)C1 (racemic),59
10,O=C(O)[C@H]1CNC[C@H](CN/N=C/c2ccccc2-n2cccc2)C1 (racemic),> 50
11,Cc1ccc(-c2ccsc2C=O)c(C)c1,124
12,O=C(O)[C@H]1CNC[C@@H](CCN/N=C/c2ccco2)C1 (racemic),60
13,O=C(O)[C@H]1CNC[C@@H](CN/N=C/c2ccc(-c3ccccc3Br)o2)C1 (racemic),36
14,COc1cccc(F)c1-c1ccccc1/C=N/NC[C@@H]1CNC[C@H](C(=O)O)C1 (racemic),70
15,O=Cc1ccc(-c2ccc(Cl)cc2)s1,107
16,O=Cc1ccc(-c2cc(C(F)(F)F)ccc2Cl)o1,88
17,O=C(O)[C@H]1CNC[C@@H](CCN/N=C/c2ccc(-c3cccc4ccccc34)o2)C1 (racemic),58
18,Cc1ccsc1-c1sc(C=O)cc1C,106
19,O=C(O)[C@H]1CNC[C@@H](CN/N=C/c2ccc(-c3ccc(Cl)cc3)s2)C1 (racemic),75
20,O=Cc1ccco1,107
21,O=C(O)[C@H]1CNC[C@@H](CCN/N=C/c2ccc(-c3ccn[nH]3)o2)C1 (racemic),72
22,O=Cc1ccc2ccccc2n1,114
23,Cc1cccc2cc(C=O)c(Cl)nc12,103
24,O=Cc1ccccc1-n1cccc1,92
25,O=C(O)[C@H]1CNC[C@@H](CN/N=C/c2cccs2)C1 (racemic),67

row,Compound,Activity [%]
1,O=Cc1ccc(Br)o1,127
2,O=Cc1ccc(-c2ccccc2Cl)o1,99
3,O=Cc1ccccc1-c1cc(F)ccc1F,98
4,Cc1ccc(-c2ccsc2C=O)cc1,109
5,O=C(O)[C@H]1CNC[C@@H](CN/N=C/c2cnc(-c3ccccc3)nc2)C1 (racemic),55
6,O=C(O)[C@H]1CNC[C@@H](CCN/N=C/c2ccc(-c3cccc(C(F)(F)F)c3)o2)C1 (racemic),70
7,O=C(O)[C@H]1CNC[C@@H](CCN/N=C/c2ccc(-c3ccc(Cl)cc3)o2)C1 (racemic),62
8,O=Cc1ccc(-c2ccc(Br)cc2)o1,97
9,O=C(O)[C@H]1CNC[C@@H](CN/N=C/c2ccc[nH]2)C1 (racemic),89
10,O=C(O)[C@H]1CNC[C@@H](CN/N=C/c2ccccc2-n2cccc2)C1 (racemic),91
11,Cc1cccc2cc(/C=N/NCC[C@@H]3CNC[C@H](C(=O)O)C3)c(Cl)nc12 (racemic),62
12,O=C(O)[C@H]1CNC[C@H](CCN/N=C/c2ccc(-c3ccc(C(F)(F)F)cc3Cl)o2)C1 (racemic),> 50
13,O=Cc1cnc(-c2cccs2)nc1,103
14,O=Cc1cnc(N2CCCCC2)nc1,108
15,O=C(O)[C@H]1CNC[C@H](CCN/N=C/c2ccc(-c3ccccc3OC(F)(F)F)o2)C1 (racemic),> 50
16,O=C(O)[C@H]1CNC[C@@H](CN/N=C/c2cnc(SCc3ccccc3)nc2)C1 (racemic),53
17,O=Cc1ccc(C#Cc2ccccc2)s1,90
18,Cc1ccc(-c2cccc(C=O)c2)cc1,104
19,COc1cc(C=O)cc(OC)c1O,99
20,O=C(O)[C@H]1CNC[C@@H](CCN/N=C/c2ccc(-c3ccc(C(F)(F)F)cc3Cl)o2)C1 (racemic),47
21,O=C(O)[C@H]1CNC[C@H](CN/N=C/c2ccc(C#Cc3ccccc3)s2)C1 (racemic),> 50
22,O=C(O)[C@H]1CNC[C@@H](CN/N=C/c2ccccc2-c2cccc(F)c2F)C1 (racemic),58

# Target: Sodium- and chloride-dependent GABA transporter 1 (Homo sapiens) (UniProt P30531)
# Test: Inhibition of human GAT1 expressed in HEK293 cells assessed as reduction in [3H]GABA uptake preincubated for 25 mins followed by [3H]GABA addition and measured after 4 mins by liquid scintillation counting method
# Type: cell-based
# Sodium- and chloride-dependent GABA transporter 1 (Homo sapiens), sequence (P30531 whole entry, looked up): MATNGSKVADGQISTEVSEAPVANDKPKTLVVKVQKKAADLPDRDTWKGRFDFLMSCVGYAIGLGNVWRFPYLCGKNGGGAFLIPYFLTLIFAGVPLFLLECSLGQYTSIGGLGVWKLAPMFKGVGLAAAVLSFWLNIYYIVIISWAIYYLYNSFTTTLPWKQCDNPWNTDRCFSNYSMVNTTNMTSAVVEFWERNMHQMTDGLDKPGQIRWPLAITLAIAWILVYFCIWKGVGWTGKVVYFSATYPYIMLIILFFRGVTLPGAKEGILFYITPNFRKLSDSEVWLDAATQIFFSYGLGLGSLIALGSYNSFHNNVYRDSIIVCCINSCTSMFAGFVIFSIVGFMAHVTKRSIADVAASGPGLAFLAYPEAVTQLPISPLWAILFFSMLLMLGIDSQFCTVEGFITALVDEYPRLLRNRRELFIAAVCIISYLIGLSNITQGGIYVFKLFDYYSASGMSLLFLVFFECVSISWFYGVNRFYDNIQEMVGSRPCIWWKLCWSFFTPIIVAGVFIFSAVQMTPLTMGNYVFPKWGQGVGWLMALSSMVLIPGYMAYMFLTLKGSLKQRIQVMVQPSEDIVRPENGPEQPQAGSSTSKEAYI
row,Compound,inhibition
1,O=C(O)[C@H]1CNC[C@@H](CCN/N=C/c2ccc(-c3ccc(Cl)cc3Cl)o2)C1 (racemic),Active
2,O=C(O)C1=CCCN(CCON=C(c2ccccc2)c2ccccc2)C1,Active
3,O=C(O)[C@H]1CNC[C@@H](CCN/N=C/c2ccc(-c3ccc(C(F)(F)F)cc3Cl)o2)C1 (racemic),Active
